Data taken from ChEMBL document CHEMBL1671715, “Depolarization, bacterial membrane composition, and the antimicrobial action of ceragenins” (2010).
≈ marks a conversion by molar mass, not a printed value. Calls of active or inactive are those of the source. The rule behind the calls is not given here.

Columns and labels:
Escherichia coli [1] = experiment: Induction of outer membrane permeabilization of Escherichia coli ML-35p by nitrocefin permeation based spectrophotometric assay; assay type: functional, organism-based
Method in brief: (§1)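 E. coli ML-35p grown overnight in TSB at 37°C, washed three times in 10 mM phosphate/0.1 M NaCl, pH 7.4. Diluted to 10^6 CFU/ml in the same buffer with 300 μg/ml TSB. Ceragenin or melittin 0–100 μg/ml, in duplicate. Outer membrane: 30 μM nitrocefin, A486. Inner membrane: 2.5 mM ONPG, A420. Read every 2 min for 60 min at 37°C with shaking.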

Staphylococcus aureus [2] = experiment: Induction of cytoplasmic membrane depolarization in Staphylococcus aureus ATCC 25923 with lipid composition of 0% phosphatidylethanolamine, 57% phosphatidylglycerol and 19% cardiolipin at MBC by DiS-C2 dye based fluorimetric assay; assay type: functional
Method in brief: (§2)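 Overnight TSB cultures (37°C) were washed three times in 250 mM sucrose, 5 mM MgSO4, 10 mM K phosphate, pH 7.0, and diluted to A600 0.085 with 1 μM DiS-C2(5). Dye loaded 7 min at room temperature, then 7 min at 37°C. Ceragenin added with stirring at 37°C; fluorescence (ex 600/em 660 nm) read every 30 s. Depolarization at 330 s is expressed as % of the maximal fluorescence increase at 4× MBC.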

Bacillus cereus [3] = experiment: Bactericidal activity against Bacillus cereus ATCC 11778 with lipid composition of 43% phosphatidylethanolamine, 40% phosphatidylglycerol and 17% cardiolipin by broth microdilution method; assay type: functional
Method in brief: (§3)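 Cells were incubated 24 h with incrementally varied ceragenin concentrations, then plated on tryptic soy agar. MBC is the lowest concentration completely eradicating bacteria (detection limit 10 CFU/ml).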

Escherichia coli [4] = experiment: Induction of inner membrane permeabilization of Escherichia coli ML-35p at 100 ug/ml by ONPG hydrolysis based spectrophotometric assay
[5] = system: Staphylococcus epidermidis; experiment: Induction of cytoplasmic membrane depolarization in Staphylococcus epidermidis ATCC 35984 with lipid composition of 0% phosphatidylethanolamine, 90% phosphatidylglycerol and 1% cardiolipin at MBC by DiS-C2 dye based fluorimetric assay; assay type: functional; method in brief: as §2
Paenibacillus polymyxa [6] = experiment: Bactericidal activity against Bacillus polymyxa ATCC 21830 with lipid composition of 60% phosphatidylethanolamine, 3% phosphatidylglycerol and 8% cardiolipin by broth microdilution method; assay type: functional; method in brief: as §3
Enterococcus faecalis [7] = experiment: Induction of cytoplasmic membrane depolarization in Enterococcus faecalis ATCC 29212 with lipid composition of 0% phosphatidylethanolamine, 27% phosphatidylglycerol and 19% cardiolipin at MBC by DiS-C2 dye based fluorimetric assay; assay type: functional; method in brief: as §2
Staphylococcus aureus [8] = experiment: Induction of cytoplasmic membrane depolarization in Staphylococcus aureus ATCC BAA-41 with lipid composition of 0% phosphatidylethanolamine, 57% phosphatidylglycerol and 19% cardiolipin at MBC by DiS-C2 dye based fluorimetric assay; assay type: functional; method in brief: as §2
Staphylococcus aureus [9] = experiment: Bactericidal activity against methicillin-resistant Staphylococcus aureus ATCC BAA-41 with lipid composition of 0% phosphatidylethanolamine, 57% phosphatidylglycerol and 19% cardiolipin by broth microdilution method; assay type: functional
Method in brief: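 Cells were incubated 24 h with stepwise-varied ceragenin concentrations, then each sample was plated on tryptic soy agar. MBC was taken as the lowest concentration giving complete kill (detection limit 10 CFU/ml).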

Paenibacillus polymyxa [10] = experiment: Induction of cytoplasmic membrane depolarization in Bacillus polymyxa ATCC 21830 with lipid composition of 60% phosphatidylethanolamine, 3% phosphatidylglycerol and 8% cardiolipin at MBC by DiS-C2 dye based fluorimetric assay; assay type: functional; method in brief: as §2
[11] = system: Staphylococcus epidermidis; experiment: Bactericidal activity against Staphylococcus epidermidis ATCC 35984 with lipid composition of 0% phosphatidylethanolamine, 90% phosphatidylglycerol and 1% cardiolipin by broth microdilution method; assay type: functional; method in brief: as §3
Bacillus cereus [12] = experiment: Induction of cytoplasmic membrane depolarization in Bacillus cereus ATCC 11778 with lipid composition of 43% phosphatidylethanolamine, 40% phosphatidylglycerol and 17% cardiolipin at MBC by DiS-C2 dye based fluorimetric assay; assay type: functional; method in brief: as §2
Enterococcus faecalis [13] = experiment: Bactericidal activity against Enterococcus faecalis ATCC 29212 with lipid composition of 0% phosphatidylethanolamine, 27% phosphatidylglycerol and 19% cardiolipin by broth microdilution method; assay type: functional; method in brief: as §3
Staphylococcus aureus [14] = experiment: Bactericidal activity against Staphylococcus aureus ATCC 25923 with lipid composition of 0% phosphatidylethanolamine, 67% phosphatidylglycerol and 19% cardiolipin by broth microdilution method; assay type: functional; conditions: in the assay text read “57% phosphatidylglycerol” for “67% phosphatidylglycerol”; method in brief: as §3
Escherichia coli [15] = experiment: Induction of inner membrane permeabilization of Escherichia coli ML-35p by ONPG hydrolysis based spectrophotometric assay; assay type: functional, organism-based; method in brief: as §1
Escherichia coli [16] = experiment: Bactericidal activity against Escherichia coli ATCC 25922 with lipid composition of […], 15% phosphatidylglycerol and 5% cardiolipin by broth microdilution method; assay type: functional
Method in brief: (§4)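 MBC by broth microdilution in the Gram-negative depolarization buffer (20 mM glucose, 5 mM HEPES, pH 7.3). Cells were incubated 24 h with incrementally varied ceragenin concentrations and plated on tryptic soy agar. MBC is the lowest concentration completely eradicating bacteria (detection limit 10 CFU/ml).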

Klebsiella pneumoniae [17] = experiment: Bactericidal activity against Klebsiella pneumoniae ATCC 13883 with lipid composition of 82% phosphatidylethanolamine, 5% phosphatidylglycerol and 6% cardiolipin by broth microdilution method; assay type: functional; method in brief: as §4
Pseudomonas aeruginosa = experiment: Bactericidal activity against Pseudomonas aeruginosa ATCC 27852 with lipid composition of 60% phosphatidylethanolamine, 21% phosphatidylglycerol and 11% cardiolipin by broth microdilution method; assay type: functional; method in brief: as §4
Klebsiella pneumoniae [18] = experiment: Induction of outer membrane permeabilization of Klebsiella pneumoniae ATCC 13883 at MBC by DiS-C2 dye based fluorimetric assay; assay type: functional, organism-based
Method in brief: (§5)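 Overnight TSB cultures (37°C), washed three times in TSB, then suspended in 20 mM glucose/5 mM HEPES, pH 7.3, at A600 0.085 with 1 μM DiS-C2(5). Equilibrated about 60 min at 37°C to a stable baseline. EDTA or ceragenin added; fluorescence (ex 600/em 660 nm) read every 30 s with stirring at 37°C. A fluorescence drop indicates outer-membrane permeabilization and dye uptake.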

Escherichia coli [19] = experiment: Induction of outer membrane permeabilization of Escherichia coli ATCC 25922 at MBC by DiS-C2 dye based fluorimetric assay; assay type: functional, organism-based; method in brief: as §5

Structure (SMILES) | Activity (Escherichia coli [1]) | Activity (Staphylococcus aureus [2]) | MBC (Bacillus cereus [3]) | Activity (Escherichia coli [4]) | Activity [5] | MBC (Paenibacillus polymyxa [6]) | Activity (Enterococcus faecalis [7]) | Activity (Staphylococcus aureus [8]) | MBC (Staphylococcus aureus [9]) | Activity (Paenibacillus polymyxa [10]) | MBC [11] | Activity (Bacillus cereus [12]) | MBC (Enterococcus faecalis [13]) | MBC (Staphylococcus aureus [14]) | Activity (Escherichia coli [15]) | MBC (Escherichia coli [16]) | MBC (Klebsiella pneumoniae [17]) | MBC (Pseudomonas aeruginosa) | Activity (Klebsiella pneumoniae [18]) | Activity (Escherichia coli [19])
CC[C@H](C)[C@H](NC(=O)CN)C(=O)NCC(=O)N[C@@H](C)C(=O)N[C@H](C(=O)N[C@@H](CC(C)C)C(=O)N[C@@H](CCCCN)C(=O)N[C@H](C(=O)N[C@@H](CC(C)C)C(=O)N[C@H](C(=O)N[C@H](C(=O)NCC(=O)N[C@@H](CC(C)C)C(=O)N1CCC[C@H]1C(=O)N[C@@H](C)C(=O)N[C@@H](CC(C)C)C(=O)N[C@H](C(=O)N[C@@H](CO)C(=O)N[C@@H](Cc1c[nH]c2ccccc12)C(=O)N[C@H](C(=O)N[C@@H](CCCCN)C(=O)N[C@@H](CCCNC(=N)N)C(=O)N[C@@H](CCCCN)C(=O)N[C@@H](CCCNC(=N)N)C(=O)N[C@@H](CCC(N)=O)C(=O)N[C@@H](CCC(N)=O)C(N)=O)[C@@H](C)CC)[C@@H](C)CC)[C@@H](C)O)[C@@H](C)O)C(C)C)C(C)C | Active |  |  |  |  |  |  |  |  |  |  |  |  |  |  |  |  |  |  | 
C[C@H](CCCNCCCNCCCN)[C@H]1CC[C@H]2[C@@H]3[C@H](OCCCN)C[C@@H]4C[C@H](OCCCN)CC[C@]4(C)[C@H]3C[C@H](OCCCN)[C@]12C | Dose-dependent effect | 39.8% | 7 µg/mL (≈ 10.3 µM) | inactive | 26.3% | 2.5 µg/mL (≈ 3.68 µM) | 77.2% | 15.3% | 28 µg/mL (≈ 41.2 µM) | 39.6% | 2.5 µg/mL (≈ 3.68 µM) | 79.7% | 280 µg/mL (≈ 412 µM) | 49 µg/mL (≈ 72.2 µM) |  |  |  |  |  | 
CCCCCCCCNCCC[C@@H](C)[C@H]1CC[C@H]2[C@@H]3[C@H](OCCCN)C[C@@H]4C[C@H](OCCCN)CC[C@]4(C)[C@H]3C[C@H](OCCCN)[C@]12C | Dose-dependent effect | 41.5% | 1 µg/mL (≈ 1.48 µM) |  | 25% | 2.5 µg/mL (≈ 3.69 µM) | 74% | 45.8% | 2 µg/mL (≈ 2.95 µM) | 88.4% | 1 µg/mL (≈ 1.48 µM) | 86.7% | 5.5 µg/mL (≈ 8.12 µM) | 2.5 µg/mL (≈ 3.69 µM) | Active | 1.5 µg/mL (≈ 2.22 µM) | 2.5 µg/mL (≈ 3.69 µM) | 3.5 µg/mL (≈ 5.17 µM) |  | 
C[C@H](CCCO)[C@H]1CC[C@H]2[C@@H]3[C@H](OCCCN)C[C@@H]4C[C@H](OCCCN)CC[C@]4(C)[C@H]3C[C@H](OCCCN)[C@]12C | Dose-dependent effect | 82.8% | 7 µg/mL (≈ 12.4 µM) | inactive | 60.1% | 15 µg/mL (≈ 26.5 µM) | 80.6% | 39% | 19 µg/mL (≈ 33.6 µM) | 96.6% | 12 µg/mL (≈ 21.2 µM) | 84.7% | 50 µg/mL (≈ 88.4 µM) | 35 µg/mL (≈ 61.9 µM) |  | 10 µg/mL (≈ 17.7 µM) | 12.5 µg/mL (≈ 22.1 µM) | 12 µg/mL (≈ 21.2 µM) | Active | Active
